Source: ChEMBL document CHEMBL1138245, “Discovery of N1-(6-chloroimidazo[2,1-b][1,3]thiazole-5-sulfonyl)tryptamine as a potent, selective, and orally active 5-HT(6) receptor agonist” (J Med Chem, 2007)
Converted amounts (≈) assume the structure as drawn. The source made the active and inactive calls. No cut-off for these calls is given here.

Tests used:
[1] = Ratio of drug level in brain to plasma in Sprague-Dawley rat at 100 mg/kg, po after 2 hrs; format: ADME, organism-based; design: dose 100 mg/kg, route oral; conditions: read-out: BPR
Outline: (§1)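 Rats given a single dose, 3 mg/kg ip or 100 mg/kg oral; drug concentrations measured in plasma and brain at timed points after dosing; brain/plasma concentration ratio calculated.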

[2] = Metabolic stability in human liver microsomes; format: ADME, Microsome
[3] = Half life in dog at 1 mg/kg, iv; format: ADME, organism-based, Canis lupus familiaris; design: dose 1 mg/kg, route intravenous; conditions: in vivo
[4] = Drug level in Sprague-Dawley rat brain at 100 mg/kg, po after 0.5 hr; format: ADME, organism-based; design: dose 100 mg/kg, route oral; conditions: read-out: Drug uptake
Outline: (§2)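 Rats given a single 3 mg/kg ip or 100 mg/kg oral dose; plasma and brain concentrations measured over time to assess brain/plasma ratio.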

[5] = Drug level in Sprague-Dawley rat plasma at 3 mg/kg, ip after 4 hrs; format: ADME, organism-based; design: dose 3 mg/kg, route intraperitoneal; outline: as §2
[6] = Ratio of drug level in brain to plasma in Sprague-Dawley rat at 100 mg/kg, po after 4 hrs; format: ADME, organism-based; design: dose 100 mg/kg, route oral; conditions: read-out: BPR; outline: as §1
[7] = Metabolic stability in monkey liver microsomes; format: ADME, Macaca mulatta, Microsome; conditions: rhesus monkey
[8] = Aqueous solubility at pH 3 to […]; format: physicochemical
[9] = Ratio of drug level in brain to plasma in Sprague-Dawley rat at 3 mg/kg, ip after 2 hrs; format: ADME, organism-based; design: dose 3 mg/kg, route intraperitoneal; conditions: read-out: BPR; outline: as §1
[10] = Volume of distribution in dog at 1 mg/kg, iv; format: ADME, organism-based, Canis lupus familiaris; design: dose 1 mg/kg, route intravenous; conditions: in vivo, read-out: Vdss
[11] = Half life in rat at 1 mg/kg, iv; format: ADME, organism-based; design: dose 1 mg/kg, route intravenous; conditions: in vivo
[12] = Ratio of drug level in brain to plasma in Sprague-Dawley rat at 3 mg/kg, ip after 4 hrs; format: ADME, organism-based; design: dose 3 mg/kg, route intraperitoneal; conditions: read-out: BPR; outline: as §1
[13] = Drug level in Sprague-Dawley rat brain at 3 mg/kg, ip after 1 hr; format: ADME, organism-based; design: dose 3 mg/kg, route intraperitoneal; conditions: read-out: Drug uptake; outline: as §2
[14] = Aqueous solubility at pH 8; format: physicochemical
[15] = Ratio of drug level in brain to plasma in Sprague-Dawley rat at 100 mg/kg, po after 0.5 hr; format: ADME, organism-based; design: dose 100 mg/kg, route oral; conditions: read-out: BPR; outline: as §1
[16] = Drug level in Sprague-Dawley rat plasma at 100 mg/kg, po after 0.5 hr; format: ADME, organism-based; design: dose 100 mg/kg, route oral; outline: as §2
[17] = Half life in rat at 10 mg/kg, po; format: ADME, organism-based; design: dose 10 mg/kg, route oral; conditions: in vivo
[18] = Permeability in parallel artificial membrane; format: ADME; conditions: PAMPA; read-out: permeability
Outline: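 Parallel artificial membrane permeability assay (PAMPA); permeability reported in cm/s; triplicate determinations, standard error <20%.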

[19] = Tmax in rat at 10 mg/kg, po; format: ADME, organism-based; design: dose 10 mg/kg, route oral; conditions: in vivo
[20] = Drug level in Sprague-Dawley rat brain at 3 mg/kg, ip after 0.5 hr; format: ADME, organism-based; design: dose 3 mg/kg, route intraperitoneal; conditions: read-out: Drug uptake; outline: as §2
[21] = Clearance in rat at 1 mg/kg, iv; format: ADME, organism-based; design: dose 1 mg/kg, route intravenous; conditions: in vivo
[22] = Drug level in Sprague-Dawley rat plasma at 3 mg/kg, ip after 0.25 hr; format: ADME, organism-based; design: dose 3 mg/kg, route intraperitoneal; outline: as §2
[23] = Ratio of drug level in brain to plasma in Sprague-Dawley rat at 3 mg/kg, ip after 0.25 hr; format: ADME, organism-based; design: dose 3 mg/kg, route intraperitoneal; conditions: read-out: BPR; outline: as §1
[24] = Metabolic stability in rat liver microsomes; format: ADME, Microsome
Rattus norvegicus [25] = organism: Rattus norvegicus; experiment: Decrease in water intake in schedule-induced polydipsia rat model; format: functional, organism-based
[26] = AUC in rat at 1 mg/kg, iv; format: ADME, organism-based; design: dose 1 mg/kg, route intravenous; conditions: plasma
[27] = Ratio of drug level in brain to plasma in Sprague-Dawley rat at 100 mg/kg, po after 1 hr; format: ADME, organism-based; design: dose 100 mg/kg, route oral; conditions: read-out: BPR; outline: as §1
[28] = molecular target: Beta-2 adrenergic receptor (Homo sapiens) (UniProt P07550); experiment: Displacement of radio ligand from beta-2 adrenergic receptor at 100 nM
[29] = molecular target: 5-hydroxytryptamine receptor 1B (Homo sapiens) (UniProt P28222); experiment: Displacement of [3H]5-HT from human 5HT1B receptor expressed in CHO cells at 1 uM; format: cell-based
Rattus norvegicus [30] = organism: Rattus norvegicus; experiment: Effect on water intake in non-SIP rat model; format: functional, organism-based
[31] = molecular target: T1, 5-hydroxytryptamine receptor 3A (Homo sapiens) (UniProt P46098); experiment: Inhibition of human 5HT3 receptor expressed in CHO cells at 100 nM; format: cell-based
T1 sequence (whole entry): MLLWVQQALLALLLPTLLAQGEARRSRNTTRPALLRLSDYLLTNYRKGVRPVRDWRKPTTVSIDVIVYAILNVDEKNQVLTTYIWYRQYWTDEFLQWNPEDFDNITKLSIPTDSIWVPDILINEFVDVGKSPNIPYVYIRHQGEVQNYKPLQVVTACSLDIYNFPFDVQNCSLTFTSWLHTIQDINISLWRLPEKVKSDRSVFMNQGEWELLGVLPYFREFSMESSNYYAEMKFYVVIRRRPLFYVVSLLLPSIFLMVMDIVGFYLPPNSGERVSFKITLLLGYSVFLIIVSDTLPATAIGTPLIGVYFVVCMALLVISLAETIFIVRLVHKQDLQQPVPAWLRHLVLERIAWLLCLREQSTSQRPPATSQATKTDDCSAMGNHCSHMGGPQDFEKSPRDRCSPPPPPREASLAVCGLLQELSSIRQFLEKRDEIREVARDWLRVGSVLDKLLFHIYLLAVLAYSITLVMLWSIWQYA

[32] = Drug level in Sprague-Dawley rat brain at 3 mg/kg, ip after 0.25 hr; format: ADME, organism-based; design: dose 3 mg/kg, route intraperitoneal; conditions: read-out: Drug uptake; outline: as §2
[33] = molecular target: 5-hydroxytryptamine receptor 7 (Homo sapiens, UniProt P34969); experiment: Displacement of [3H]LSD from human 5HT7 receptor expressed in CHO cells; format: cell-based
Outline: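 Human 5-HT₇ clone stably expressed in CHO cells; binding measured by [³H]LSD displacement; Ki determined in triplicate.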

[34] = molecular target: T2, 5-hydroxytryptamine receptor 1F (Homo sapiens) (UniProt P30939); experiment: Displacement of [3H]5-HT from human 5HT1F receptor expressed in CHO cells at 1 uM; format: cell-based
T2 sequence (whole entry): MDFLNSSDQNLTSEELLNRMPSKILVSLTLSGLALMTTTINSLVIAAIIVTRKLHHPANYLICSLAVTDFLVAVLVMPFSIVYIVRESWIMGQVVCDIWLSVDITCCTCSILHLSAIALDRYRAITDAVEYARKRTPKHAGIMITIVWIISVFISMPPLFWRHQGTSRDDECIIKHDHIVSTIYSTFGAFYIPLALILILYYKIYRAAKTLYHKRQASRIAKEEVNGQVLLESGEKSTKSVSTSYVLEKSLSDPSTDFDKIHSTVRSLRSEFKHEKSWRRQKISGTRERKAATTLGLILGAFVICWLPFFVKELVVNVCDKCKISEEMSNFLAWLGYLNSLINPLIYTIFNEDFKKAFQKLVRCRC

[35] = Half life in dog at 5 mg/kg, po; format: ADME, organism-based, Canis lupus familiaris; design: dose 5 mg/kg, route oral; conditions: in vivo

5-hydroxytryptamine receptor 1B (Homo sapiens), sequence (P28222 whole entry): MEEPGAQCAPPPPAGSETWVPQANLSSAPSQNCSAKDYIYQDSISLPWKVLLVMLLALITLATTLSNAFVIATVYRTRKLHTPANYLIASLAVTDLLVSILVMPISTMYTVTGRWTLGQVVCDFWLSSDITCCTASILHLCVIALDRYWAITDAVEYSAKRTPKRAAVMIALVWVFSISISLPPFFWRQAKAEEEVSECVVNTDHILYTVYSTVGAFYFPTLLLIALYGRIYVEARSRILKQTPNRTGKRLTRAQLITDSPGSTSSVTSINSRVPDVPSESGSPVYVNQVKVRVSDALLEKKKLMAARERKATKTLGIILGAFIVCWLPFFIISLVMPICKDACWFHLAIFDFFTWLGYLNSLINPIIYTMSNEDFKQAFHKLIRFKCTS
5-hydroxytryptamine receptor 7, sequence (P34969 whole entry): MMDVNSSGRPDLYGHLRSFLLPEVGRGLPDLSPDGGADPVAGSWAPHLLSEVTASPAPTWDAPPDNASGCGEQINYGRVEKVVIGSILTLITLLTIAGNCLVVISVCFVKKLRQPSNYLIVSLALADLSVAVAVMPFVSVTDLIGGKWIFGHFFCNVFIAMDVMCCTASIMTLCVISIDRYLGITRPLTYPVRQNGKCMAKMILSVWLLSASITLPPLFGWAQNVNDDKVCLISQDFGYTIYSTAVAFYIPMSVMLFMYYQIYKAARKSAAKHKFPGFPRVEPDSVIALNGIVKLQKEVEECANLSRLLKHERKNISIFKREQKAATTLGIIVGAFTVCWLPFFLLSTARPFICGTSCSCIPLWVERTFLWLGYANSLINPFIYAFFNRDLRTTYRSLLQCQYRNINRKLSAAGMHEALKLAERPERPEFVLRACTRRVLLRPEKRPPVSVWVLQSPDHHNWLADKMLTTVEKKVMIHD
Beta-2 adrenergic receptor (Homo sapiens), sequence (P07550 whole entry, looked up): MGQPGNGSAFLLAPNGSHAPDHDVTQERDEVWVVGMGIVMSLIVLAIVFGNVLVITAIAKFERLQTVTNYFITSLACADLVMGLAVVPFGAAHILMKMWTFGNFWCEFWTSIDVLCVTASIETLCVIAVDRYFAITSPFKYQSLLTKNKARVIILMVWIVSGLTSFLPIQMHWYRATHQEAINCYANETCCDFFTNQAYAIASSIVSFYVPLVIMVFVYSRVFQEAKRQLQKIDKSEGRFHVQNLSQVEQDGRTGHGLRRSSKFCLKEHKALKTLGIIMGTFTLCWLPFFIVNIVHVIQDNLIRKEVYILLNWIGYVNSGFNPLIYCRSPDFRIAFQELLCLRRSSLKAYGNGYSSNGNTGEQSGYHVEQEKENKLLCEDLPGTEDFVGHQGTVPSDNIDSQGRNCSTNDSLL

**Q.** Which Kp at 2 h [1] does the source give for `NCCc1cn(S(=O)(=O)c2c(Cl)nc3sccn23)c2ccccc12` here?
**A.** The Kp at 2 h was 0.25.

**Q.** What about the half-life [2] of the same compound?
**A.** The half-life was > 1 h.

**Q.** What about the half-life [3] of the same compound?
**A.** The half-life was 2.9 h.

**Q.** And the concentration at 0.5 h [4]?
**A.** Its concentration at 0.5 h is 194 ng/mL.

**Q.** What about the concentration at 4 h [5] of the same compound?
**A.** The concentration at 4 h was 4.3 ng/mL.

**Q.** And the Kp at 4 h [6]?
**A.** The Kp at 4 h was 0.26.

**Q.** What about the half-life [7] of the same compound?
**A.** Its half-life is 6.4 min.

**Q.** What about the solubility [8] of the same compound?
**A.** Its solubility is > 10000 µg/mL.

**Q.** And the Kp at 2 h [9]?
**A.** Its Kp at 2 h is 0.33.

**Q.** What about the Vd [10] of the same compound?
**A.** Its Vd is 7.9 L/kg.

**Q.** What about the half-life [11] of the same compound?
**A.** The half-life was 5.4 h.

**Q.** And the Kp at 4 h [12]?
**A.** Its Kp at 4 h is 1.39.

**Q.** And the concentration at 1 h [13]?
**A.** Its concentration at 1 h is 14.2 ng/mL.

**Q.** And the solubility [14]?
**A.** The solubility was 240 µg/mL (≈ 630 µM).

**Q.** What about the Kp at 0.5 h [15] of the same compound?
**A.** Its Kp at 0.5 h is 0.55.

**Q.** And the concentration at 0.5 h [16]?
**A.** Its concentration at 0.5 h is 356 ng/mL.

**Q.** What about the half-life [17] of the same compound?
**A.** Its half-life is 3.1 h.

**Q.** And the Papp [18]?
**A.** The Papp was 13.6 ×10⁻⁶ cm/s.

**Q.** What about the Tmax [19] of the same compound?
**A.** The Tmax was 1.7 h.

**Q.** And the concentration at 0.5 h [20]?
**A.** Its concentration at 0.5 h is 11.5 ng/mL.

**Q.** And the clearance [21]?
**A.** Its clearance is 123 mL/min/kg.

**Q.** And the concentration at 0.25 h [22]?
**A.** The concentration at 0.25 h was 91.3 ng/mL.

**Q.** And the Kp at 0.25 h [23]?
**A.** Its Kp at 0.25 h is 0.09.

**Q.** And the half-life [24]?
**A.** Its half-life is 8 min.

**Q.** What about the Activity (Rattus norvegicus [25]) of the same compound?
**A.** Its Activity is “Dose-dependent effect”.

**Q.** And the AUC [26]?
**A.** The AUC was 140 ng·h/mL.

**Q.** And the Kp at 1 h [27]?
**A.** Its Kp at 1 h is 0.14.

**Q.** What about the Activity [28] of the same compound?
**A.** Its Activity is < 50%.

**Q.** What about the Activity [29] of the same compound?
**A.** The Activity was 36%.

**Q.** And the Activity (Rattus norvegicus [30])?
**A.** Its Activity is “inactive”.

**Q.** What about the inhibition [31] of the same compound?
**A.** The inhibition was < 50%.

**Q.** And the concentration at 0.25 h [32]?
**A.** The concentration at 0.25 h was 8.4 ng/mL.

**Q.** What about the Ki [33] of the same compound?
**A.** The Ki was 679 nM.

**Q.** And the Activity [34]?
**A.** The Activity was 40%.

**Q.** What about the half-life [35] of the same compound?
**A.** The half-life was 6.6 h.
